The results in this text go back to ChEMBL document CHEMBL1157246, “Cytotoxic isomalabaricane triterpenes from the marine sponge Rhabdastrella globostellata” (2006).

The test system of assay [1] is L5178Y. The assay can be described thus: Cytotoxicity against mouse L5178Y cells at 3 ug/mL after 72 hrs by MTT assay. Format: functional. Put shortly:
(§1)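 Exponentially growing cells (3750 per well) were exposed to samples from EtOH 96% stocks for 72 h at 37 °C in 5% CO2. MTT (20 µL of 5 mg/mL in PBS, pH 7.4) was added for 3 h 45 min, then formazan was released with DMSO and read at 520 nm. Survival % was taken relative to untreated cells, with media containing 0.1% EGMME/DMSO as controls. Assays were run in triplicate and repeated three times.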
On the technique in general: Formazan colour is commonly taken as a measure of viable cells.

Assay [2] has as its system HeLa. The experiment in a line: Cytotoxicity against human HeLa cells at 10 ug/mL after 72 hrs by MTT assay. The assay is classed as functional. An outline of the steps:
as §1

The subject of assay [3] is L5178Y. The experiment in a line: Cytotoxicity against mouse L5178Y cells at 10 ug/mL after 72 hrs by MTT assay. The assay is classed as functional. Put shortly: as §1
The subject of assay [4] is HeLa. The assay can be described thus: Cytotoxicity against human HeLa cells at 3 ug/mL after 72 hrs by MTT assay. Format: functional. An outline of the steps: as §1
For assay [5], the system named is Saccharomyces cerevisiae. The experiment in a line: Antifungal activity against Saccharomyces cerevisiae after 24 hrs by agar diffusion assay. Format: functional, organism-based. Put shortly: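 S. cerevisiae was inoculated on YPD agar, and MeOH-dissolved compounds were applied on 5 mm disks. Inhibition zones were recorded after 24 h at 27 °C, with nystatin 5 µg as positive control.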

Assay [6] has as its system PC-12. The experiment in a line: Cytotoxicity against rat PC12 cells after 72 hrs by MTT assay. The assay is classed as functional. Put shortly:
as §1

Assay [7] deals with L5178Y. The assay can be described thus: Cytotoxicity against mouse L5178Y cells after 72 hrs by MTT assay. The assay is classed as functional. An outline of the steps:
as §1

In assay [8] the test system is PC-12. The experiment in a line: Cytotoxicity against rat PC12 cells at 10 ug/mL after 72 hrs by MTT assay. Format: functional. The following applies: PC-12, 72 h. An outline of the steps:
as §1

Assay [9] deals with PC-12. The assay can be described thus: Cytotoxicity against rat PC12 cells at 3 ug/mL after 72 hrs by MTT assay. The assay is classed as functional. The following applies: PC-12, 72 h. Put shortly:
as §1

In assay [10] the test system is HeLa. The assay can be described thus: Cytotoxicity against human HeLa cells after 72 hrs by MTT assay. The assay is classed as functional. An outline of the steps:
as §1

The test system of assay [11] is Escherichia coli. The assay can be described thus: Antibacterial activity against Escherichia coli DSM10290 at 10 ug after 24 hrs by agar diffusion assay. The assay is classed as functional. The settings on record: read-out: IZ. An outline of the steps:
(§2)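 Disks (5 mm) impregnated with compound dissolved in MeOH were laid on LB agar plates seeded with B. subtilis DSM2109 or E. coli DSM10290. Inhibition zones were read after 24 h at 37 °C. Streptomycin and gentamycin, 5 µg each, served as positive controls.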
For orientation: A growth-free zone around the sample is the usual read-out of agar diffusion tests.

The subject of assay [12] is Bacillus subtilis. The assay can be described thus: Antibacterial activity against Bacillus subtilis DSM2109 at 5 ug after 24 hrs by agar diffusion assay. The assay is classed as functional. The settings on record: read-out: IZ. An outline of the steps:
as §2

The test system of assay [13] is Escherichia coli. The assay can be described thus: Antibacterial activity against Escherichia coli DSM10290 at 5 ug after 24 hrs by agar diffusion assay. The assay is classed as functional. The settings on record: read-out: IZ. An outline of the steps:
as §2

Assay [14] deals with Saccharomyces cerevisiae. The assay can be described thus: Antifungal activity against Saccharomyces cerevisiae at 5 ug after 24 hrs by agar diffusion assay. The assay is classed as functional, organism-based. Put shortly: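 Paper disks (5 mm diameter) loaded with test material dissolved in MeOH were placed on YPD agar plates inoculated with S. cerevisiae. After 24 h of incubation at 27 °C, the zone of inhibition (mm) was recorded.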

For assay [15], the system named is HeLa. The assay can be described thus: Cytotoxicity against human HeLa cells at 30 ug/mL after 72 hrs by MTT assay. Format: functional, cell-based. An outline of the steps:
as §1

In assay [16] the test system is PC-12. The assay can be described thus: Cytotoxicity against rat PC12 cells at 30 ug/mL after 72 hrs by MTT assay. Format: functional, cell-based. Put shortly: as §1
The test system of assay [17] is Bacillus subtilis. The assay can be described thus: Antibacterial activity against Bacillus subtilis DSM2109 at 10 ug after 24 hrs by agar diffusion assay. The assay is classed as functional. The settings on record: read-out: IZ. An outline of the steps: as §2

Active and inactive are the calls of the source. The rule behind the calls is not given here. Where only a bound is given, the exact number is not on record here.

Usually inhibition stands for the drop in the measured response relative to a control, in per cent. A low value points to a weak effect. On to `CC(=O)O[C@@H]1CC[C@@]2(C)[C@@H](CC[C@]3(C)/C(=C(C)/C=C/C=C(\C)C(CC=C(C)C)O[C@@H]4OC[C@H](O)[C@H](O)[C@@H]4O)C(=O)C[C@@H]23)C1(C)C` (some centres not stated), for which the inhibition at 3 µg/mL in assay [1] came out at 100%; in [4], 0%; in assay [9], 0%. For the same compound, the inhibition at 10 µg/mL was determined as 56% in assay [2], 100% in assay [3] and 38% in assay [8]. Further, in [5], the result was inactive. Also, the results for the ED50 in assay [6], in assay [7] and in [10] were 21.54 nmol, 0.22 nmol and 22.76 nmol, respectively.

For `CC(/C=C/C(O)C(C)(C)O)=C\C=C\C(C)=C1\C(=O)C[C@H]2[C@@]3(C)CC[C@@H](O)[C@](C)(C(=O)O)[C@@H]3CC[C@]12C` (some centres not stated) [GLOBOSTELLATIC ACID L, M], the values for the inhibition at 3 µg/mL in [1], in [4] and in assay [9] were 100%, 0% and 0%, respectively. Moreover, the inhibition at 10 µg/mL came to 42% in [2], 100% in assay [3] and 30% in [8]. Besides, in assay [5], the outcome was inactive. Also, the values for the ED50 in assay [6], in assay [7] and in assay [10] were 27.52 nmol, 0.92 nmol and 27.87 nmol, respectively.

In the case of `CC(C)=CCC(O[C@H]1OC[C@@H](O)[C@@H](O)[C@H]1O)/C(C)=C/C=C/C(C)=C1\C(=O)C[C@H]2[C@@]3(C)CC[C@@H](O)C(C)(C)[C@@H]3CC[C@]12C` (some centres not stated), the inhibition at 3 µg/mL was 100% in assay [1], 26% in assay [4] and 33% in assay [9]. Also, the inhibition at 10 µg/mL in assay [2] amounted to 100%; in assay [3] it was 100%; in [8] it was 54%. Also, in assay [11], the zone of inhibition at 10 µg/disc was found to be 12 mm. The outcome in assay [5] was inactive. Besides, the ED50 was found to be 27.63 nmol in [6], 2.4 nmol in assay [7] and 8.14 nmol in assay [10].

Turning to `CN[C@@H]1[C@H](O[C@H]2[C@H](O[C@H]3[C@H](O)[C@@H](O)[C@H](N=C(N)N)[C@@H](O)[C@@H]3N=C(N)N)O[C@@H](C)[C@]2(O)C=O)O[C@@H](CO)[C@H](O)[C@H]1O` [STREPTOMYCIN], the zone of inhibition at 5 µg/disc came out at 20 mm in [12] and 13 mm in [13].

Compound NYSTATIN gave an inhibition zone (IZ) in assay [14] of 12 mm.

In the case of `CCOC(/C=C/C(C)=C/C=C/C(C)=C1/C(=O)C[C@H]2[C@@]3(C)CC[C@@H](OC(C)=O)[C@](C)(C(=O)O)[C@@H]3CC[C@]12C)C(C)(C)O` (some centres not stated) [GLOBOSTELLATIC ACID J, K], the inhibition at 3 µg/mL in [1] was 24%; in assay [4], 0%; in assay [9] it was 0%. Besides, the inhibition at 10 µg/mL came to 0% in assay [2], 100% in assay [3] and 0% in [8]. In addition, the outcome in assay [5], in assay [15] and in assay [16] was inactive. In assay [7], this compound yielded an ED50 of 8.28 nmol.

As to `C/C(C(=O)/C=C/C(C)=C/C=C/C(C)(C)O)=C1/C(=O)C[C@H]2[C@@]3(C)CC[C@H](O)C(C)(C)[C@@H]3CC[C@]12C` [GLOBOSTELLETIN], the inhibition at 3 µg/mL in [1] came out at 66%; in [4], 0%; in assay [9] it was 0%. In addition, the inhibition at 10 µg/mL worked out at 0% in [2], 94% in [3] and 0% in assay [8]. Besides, the zone of inhibition at 5 µg/disc in assay [12] is 12 mm. Further, the result in assay [5] and in [16] was inactive. Moreover, the values for the ED50 in assay [7] and in assay [10] were 5.34 nmol and above 60 nmol, respectively. In addition, the zone of inhibition at 10 µg/disc in [17] was found to be 13 mm.

For `CCOC(/C=C/C(C)=C/C=C/C(C)=C1/C(=O)C[C@H]2[C@@]3(C)CC[C@@H](O)[C@](C)(C(=O)O)[C@@H]3CC[C@]12C)C(C)(C)O` (some centres not stated) [GLOBOSTELLATIC ACID H, I], the inhibition at 3 µg/mL turned out to be 100% in assay [1], 8% in assay [4] and 16% in assay [9]. Moreover, the inhibition at 10 µg/mL in assay [2] stood at 23%; in [3], 100%; in [8], 41%. Further, the zone of inhibition at 10 µg/disc in [11] came out at 10 mm. The outcome in assay [5] was inactive. The ED50 in assay [6] came to 28.07 nmol; in assay [7], 0.31 nmol; in [10], 46.05 nmol.

As to `COC(/C=C/C(C)=C/C=C/C(C)=C1/C(=O)C[C@H]2[C@@]3(C)CC[C@@H](O)[C@](C)(C(=O)O)[C@@H]3CC[C@]12C)C(C)(C)O` (some centres not stated) [GLOBOSTELLATIC ACID D, G], the inhibition at 3 µg/mL in assay [1] turned out to be 100%; in assay [4], 4%; in assay [9], 18%. The results for the inhibition at 10 µg/mL in assay [2], in assay [3] and in assay [8] were 25%, 100% and 42%, respectively. For the same compound, the zone of inhibition at 10 µg/disc in assay [11] came out at 10 mm. Moreover, in [5], the outcome was inactive. For the same compound, the ED50 in assay [6] came out at 30.33 nmol; in assay [7] it was 0.39 nmol; in assay [10] it was 46.69 nmol.

As to `C/C(C(=O)/C=C/C(C)=C/C=C/C(C)(C)O)=C1/C(=O)C[C@H]2[C@@]3(C)CC[C@@H](O)[C@](C)(C(=O)O)[C@@H]3CC[C@]12C` [GLOBOSTELLATIC ACID F], the results for the inhibition at 3 µg/mL in [1], in assay [4] and in assay [9] were 42%, 0% and 0%, respectively. For the same compound, the inhibition at 10 µg/mL was found to be 0% in [2], 100% in assay [3] and 0% in assay [8]. In addition, the outcome in [5], in assay [15] and in assay [16] was inactive. In addition, the ED50 in assay [7] was found to be 10.36 nmol.

For `CC(=O)O[C@@H]1CC[C@@]2(C)[C@@H](CC[C@]3(C)/C(=C(\C)C(=O)/C=C/C(C)=C/C=C/C(C)(C)O)C(=O)C[C@@H]23)[C@@]1(C)C(=O)O` [GLOBOSTELLATIC ACIDS A], the results for the inhibition at 3 µg/mL in assay [1], in [4] and in assay [9] were 100%, 0% and 0%, respectively. Moreover, the inhibition at 10 µg/mL is 0% in [2], 100% in [3] and 0% in assay [8]. Also, the outcome in assay [5], in assay [15] and in assay [16] was inactive.
